# Screens (PubChem)
# PPC-1+TRAIL kill: kills PPC-1 cancer cells in the presence of TRAIL; PPC-1 cells + TRAIL, ATPLite viability luminescence; cell killing (% activity), % at 4 µM or 5 µM; 220,000 compounds, 0.41% hits;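 active means cell killing above 50% in the first pass at 4 µM, then a duplicate retest at 5 µM averaging 50% or more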;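 further: plate controls were cells with TRAIL plus DMSO for no effect and medium-only wells lacking cells for full effect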
# STAT1 inh: reduces IFN-gamma driven STAT1 reporter signal; inhibition, % at 5.5 µM; AID 920; 200,000 compounds, 0.35% hits; NIH 3T3 STAT1-luciferase reporter, luminescence;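 active means inhibition above a set limit, the mean inhibition across all tested compounds plus 3 SD, cut at about 34% in these data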;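 further: 0% = IFN-gamma with DMSO and 100% = IFN-gamma with 300 µM nifuroxazide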
# C8 TRAIL sens: sensitizes caspase-8 expressing cells to TRAIL. NB7+C8 cells + TRAIL, ATPlite viability luminescence. 360,000 compounds, 1% hits. inhibition (viability loss, TRAIL sensitization), % at 10 µM. AID 624354;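 active means compounds causing at least 50% loss of cell viability in the single-dose screen, relative to plate controls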
# STAT3 blocker: STAT3 signaling inhibition. 190,000 compounds, 0.89% hits. U3A cells, IL-6 STAT3-luciferase reporter, luminescence; host cell line lacks STAT1. inhibition, % at 5.5 µM;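 active means inhibition above the mean inhibition across all screened compounds plus 3 SD, cut at about 44% in these data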;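 further: 0% = DMSO only wells and 100% = 100 µM nifuroxazide control wells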
# STAT3 act-1: STAT3 signaling activation | U3A cells, IL-6 STAT3-luciferase reporter, luminescence; 100% = signal with IL-6 EC80 alone | 190,000 compounds, 0.91% hits | activation (% of control), % at 5.6 µM;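 active means activation above the screen-wide mean of compound activation plus 3 SD, cut at about 130% in these data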;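 further: 0% = background luminescence of wells with medium and substrate only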
#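 Assay system – human STAT1-deficient U3A cells with stable STAT3-luciferase reporter · Also added – IL-6 (33 ng/mL) · Schedule – compound 1 h, then IL-6 6 h at 37 °C · Technique – reporter luminescence signal · Evaluation – % activation versus median of IL-6-stimulated wells · Benchmarks – IL-6-only wells as 100% reference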
# STAT3 act-2: confirmation of STAT3 signaling activators. shares compounds with STAT3 act-1. U3A STAT3-luciferase reporter, IL-6 potentiation, luminescence; U3A cells lack STAT1; 100 means same as IL-6 alone. potentiation (% of control), % at 5.7 µM. 1,200 compounds, 64% hits;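 active means percent activation of the STAT3 luciferase reporter above a set limit taken from the earlier primary screen, cut at about 130% in these data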;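 further: 0% = background signal of medium plus substrate and 100% = median of IL-6 with DMSO wells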
# NFkB act STAT3ct: counter-screen for STAT3 activators: NF-kappaB activation; shares compounds with STAT3 act-1; human cells, NF-kappaB reporter activation; activation (% of control), % at 5.7 µM; 1,200 compounds, 11% hits; AID 1309; in the data active means activation above about 120%;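 further: reporter induced by TNF-alpha stimulation; 100% = median of stimulated DMSO wells and 0% = no signal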
# STAT1 act: activates STAT1, counter-screen to STAT3 activators. AID 1318. 1,200 compounds, 13% hits. shares compounds with STAT3 act-1. NIH 3T3 STAT1-luciferase reporter, IFN-gamma, luminescence. activation (% of control), % at 5.7 µM;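 active means activation above the solvent-only control well mean plus 3 SD, set per screening run, cut at about 120% in these data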;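 further: 100% = IFN-gamma with DMSO median signal so 100% means no change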
# Active calls of the source: *; · = no result given. Hits are enriched below; roughly 1.8% of the tested compounds scored in any of these assays.
SMILES,PPC-1+TRAIL kill,STAT1 inh,C8 TRAIL sens,STAT3 blocker,STAT3 act-1,STAT3 act-2,NFkB act STAT3ct,STAT1 act
Cc1c(C#N)c2ccccc2n1CC(=O)O,·,6,-1,-63,159*,161*,102,108
CC(C)(C)OC(=O)NCCCC[C@H](NC(=O)c1nc[nH]c1C(=O)N[C@@H](CCCCNC(=O)OC(C)(C)C)C(=O)OC(C)(C)C)C(=O)OC(C)(C)C,5,·,37,·,·,·,·,·
CN(Cc1ccccc1)C(=O)c1cccc(NC(=O)Cc2ccc(NC(=O)C3CCN(C(=O)C4CC4)CC3)cc2)c1,·,·,9,·,·,·,·,·
CC(=O)Nc1ccc(-c2cn3cc(C)ccc3n2)cc1,40,-34,45,38,69,·,·,·
CC(=O)Nc1ccc(NC(=O)/C=C/c2ccc3c(c2)OCO3)cc1,0,-11,3,1,104,·,·,·
Cc1nc(-c2ccc(NC(=O)C3CC3)cc2)cs1,·,·,32,·,·,·,·,·
O=C(CNC(=O)c1cccc(S(=O)(=O)N2CCc3ccccc32)c1)Nc1ccccc1Br,·,·,11,·,·,·,·,·
O=C(COC(=O)CNC(=O)c1ccccc1Cl)Nc1ccccc1Cl,·,·,6,·,·,·,·,·
COc1ccc(S(=O)(=O)N2CCC(NC(=O)c3cccnc3)CC2)cc1,·,·,0,·,·,·,·,·
O=C(O)CC/C(=C\c1cc([N+](=O)[O-])ccc1Cl)c1nc2ccccc2s1,21,15,-8,-46,142*,147*,103,92
O=C1Cc2ccccc2C(=O)N1CCc1ccccc1,10,1,-28,-55,155*,136*,102,97
Cc1nc2ccc(Br)cn2c1C(=O)N/N=C\c1ccccc1[N+](=O)[O-],8,7,-14,-50,148*,132,97,102
CCN(CC)c1ccc(Nc2nc(-c3cccnc3)cs2)cc1,·,·,-12,·,·,·,·,·
Fc1cccc2sc(Nc3nc4c(F)cccc4s3)nc12,11,-4,5,-72,156*,182*,122*,119
COc1ccccc1C(=O)NNC(=O)C(=O)NC(C)(C)C,12,-2,-4,-48,143*,144*,96,97
CCN(CC)c1ccc(/C=N/NC(=O)c2cnccn2)cc1,36,-37,21,0,112,·,·,·
COC(=O)c1ccc2nc(-c3ccco3)c(Cc3ccc(OC)cc3C)n2c1,·,·,-5,·,·,·,·,·
N/C(=N\OC(=O)c1cccc2ccccc12)c1ccc(Br)cc1,34,3,2,-46,139*,135*,107,106
OC(CSc1nnnn1-c1ccccc1)Cn1c2ccccc2c2ccccc21 (stereo not given),·,·,-13,·,·,·,·,·
Clc1ccc(Cn2ncc3c(N4CCCCC4)ncnc32)cc1,-3,3,8,14,91,·,·,·
COCc1ccc(CN2CCc3c([nH]c4ccccc34)C2C(C)(C)C)o1 (stereo not given),11,17,2,-44,140*,141*,105,93
Cc1nc2ccc(OC(=O)c3ccccc3)cc2s1,·,·,-4,·,·,·,·,·
CNC(=O)C1(C)CCN1C(=O)Cc1ccc(C(C)C)cc1 (stereo not given),·,·,-8,·,·,·,·,·
CCC(C)(C)C1CCc2c(sc(NC(=O)c3cccs3)c2C(N)=O)C1 (stereo not given),30,16,11,10,93,·,·,·
CCOc1ccccc1C1CC(c2cccs2)=NN1S(C)(=O)=O (stereo not given),18,5,25,-34,137*,147*,103,87
SMILES,PPC-1+TRAIL kill,STAT1 inh,C8 TRAIL sens,STAT3 blocker,STAT3 act-1,STAT3 act-2,NFkB act STAT3ct,STAT1 act
Cc1cc(N/N=C/c2c[nH]c3ccccc23)c2ccccc2n1,15,5,-4,-53,148*,141*,100,88
CSCC[C@H](NC(=O)CCn1nnc2ccccc2c1=O)C(=O)O,-19,-3,-3,-39,139*,92,103,99
COc1ccccc1C(=O)NNC(=O)c1ccc(NC(=O)C(C)C)cc1,15,-9,-8,-52,148*,153*,103,102
CCCCCCOc1ccc(N2C(=O)CC(SCCN)C2=O)cc1 (stereo not given),·,·,5,·,·,·,·,·
CN(CC(=O)Nc1ccc(Cl)c(Cl)c1)CC(=O)N1CCCCCC1,·,·,-3,·,·,·,·,·
COc1ccccc1C(=O)NNC(=O)c1ccc(F)cc1,23,-23,2,-14,112,·,·,·
CCOC(=O)C1=NN(c2ccccc2)C(c2ccccc2)CC1=O (stereo not given),4,-5,-17,-44,138*,113,100,98
Cc1ccc2c(c1)CCCN2C(=O)c1cccs1,-16,6,-11,-51,146*,132,103,107
Nc1c(C(=O)c2ccc(Br)s2)oc2ccccc12,-9,-4,-12,-82,177*,158*,115,110
COc1ccccc1C(=O)NNC(=S)Nc1ccccc1,27,5,5,-34,139*,146*,102,92
CCOC(=O)c1ccc(NC(=O)c2nc[nH]c2C(=O)NC[C@@H](C)O)cc1,·,·,1,·,·,·,·,·
O=C(O)c1sccc1SCc1ccc(Cl)cc1Cl,-5,0,3,-39,137*,116,103,91
COc1cccc(C2c3[nH]c4ccccc4c3CCN2CCCn2cccn2)c1 (stereo not given),10,9,0,-31,132,·,·,·
C(=N\Nc1ncnc2sc3c(c12)CCC3)/c1cccs1,30,8,47,-59,152*,142*,110,95
CCOC(=O)CCCCC(=O)c1[nH]c(=O)[nH]c1CSc1nc(C)cc(C)n1,19,6,4,3,101,·,·,·
CCCCN(C)c1c(C)nc2ccc(C(=O)N(CC)CCN(C)C)cn12,·,·,1,·,·,·,·,·
CCC(C(=O)Nc1ccccc1OC)n1c(C(=O)OC)cc2ccsc21 (stereo not given),-2,14,-14,-45,142*,148*,104,87
CCOC(=O)C1CCN(c2nc(-c3ccc(Br)cc3)nc3ccccc23)CC1,12,5,11,-40,142*,137*,98,89
NC(=S)N/N=C/c1ccc(-c2ccc(Cl)c(Cl)c2)o1,23,-2,-4,-103,191*,145*,109,111
C[C@@H]1COC(=O)[C@H](Cc2ccc(F)cc2)CC/C=C/C[C@@H](CC(=O)N[C@@H](CO)Cc2ccccc2)C(=O)N1,·,·,7,·,·,·,·,·
